Source: paper PMC6988732 (The Biochemical journal, 2013)
Changes are numbered by the printed parent chain. “And” between values parts separate entries of the source, which are not always exact repeats. Equal values may be shown once.

Key:
[1] = molecular target: full-length PKCθ Y239A (Mus musculus, UniProt Q02111, Y239A); test: Membrane translocation in HEK-293 cells; type: cell-based; conditions: 50 nM PMA, 2 h
[2] = molecular target: full-length PKCθ T243A (Mus musculus, UniProt Q02111, T243A); test: Membrane translocation in HEK-293 cells; type: cell-based; conditions: 50 nM PMA, 2 h
[3] = molecular target: full-length PKCθ W253G (Mus musculus, UniProt Q02111, W253G); test: Membrane translocation in HEK-293 cells; type: cell-based; conditions: 50 nM PMA, 2 h
[4] = molecular target: full-length PKCθ L255G (Mus musculus, UniProt Q02111, L255G); test: Membrane translocation in HEK-293 cells; type: cell-based; conditions: 50 nM PMA, 2 h
[5] = molecular target: full-length PKCθ Q258G (Mus musculus, UniProt Q02111, Q258G); test: Membrane translocation in HEK-293 cells; type: cell-based; conditions: 50 nM PMA, 2 h
[6] = molecular target: GFP–PKCθ wild-type (Mus musculus, UniProt Q02111); test: Confocal translocation in living LNCaP cells; type: cell-based
Outline: (§1)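 Mouse full-length PKCθ (wild-type or C1B point mutant) carrying a C-terminal EGFP tag via a GGNSGG spacer, transfected into LNCaP prostate cancer cells. Living cells were exposed to PMA and imaged by confocal microscopy over a time course. Membrane/cytoplasm intensity ratios were quantified from the images; means ± S.E.M., with images typical of three to four independent experiments.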

[7] = molecular target: GFP–PKCθ Y239A (Mus musculus, UniProt Q02111, Y239A); test: Confocal translocation in living LNCaP cells; type: cell-based
Outline: as §1

[8] = molecular target: GFP–PKCθ T243A (Mus musculus, UniProt Q02111, T243A); test: Confocal translocation in living LNCaP cells; type: cell-based
Outline: as §1

[9] = molecular target: GFP–PKCθ W253G (Mus musculus, UniProt Q02111, W253G); test: Confocal translocation in living LNCaP cells; type: cell-based
Outline: as §1

[10] = molecular target: GFP–PKCθ L255G (Mus musculus, UniProt Q02111, L255G); test: Confocal translocation in living LNCaP cells; type: cell-based
Outline: as §1

[11] = molecular target: GFP–PKCθ Q258G (Mus musculus, UniProt Q02111, Q258G); test: Confocal translocation in living LNCaP cells; type: cell-based
Outline: as §1

[12] = molecular target: T1, PKCθC1B wild-type (Mus musculus, UniProt Q02111); test: [3H]PDBu binding assay
T1 sequence (Q02111 232-281): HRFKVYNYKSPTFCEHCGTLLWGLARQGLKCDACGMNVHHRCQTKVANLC
Outline: (§2)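 GST-cleaved mouse PKCθ C1B (residues 232–281), E. coli-expressed, affinity/gel-filtration purified. PEG-precipitation [3H]PDBu binding; Kd from saturable plus linear non-specific fit. Ki: [3H]PDBu at 2–5-fold each construct's Kd, DOG or SAG 1–100000 nM, dried from chloroform with phospholipid, sonicated. PS dependence: total phospholipid 100 μg/ml, PS 0–100%, remainder PC, relative to 100% PS. Means ± S.E.M., three independent experiments.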

[13] = molecular target: T2, PKCθC1B Y239A (Mus musculus, UniProt Q02111, Y239A); test: [3H]PDBu binding assay
T2 sequence (Q02111 232-281 Y239A): T1 sequence (Q02111 232-281) with Y8A
Outline: as §2

[14] = molecular target: T3, PKCθC1B T243A (Mus musculus, UniProt Q02111, T243A); test: [3H]PDBu binding assay
T3 sequence (Q02111 232-281 T243A): T1 sequence (Q02111 232-281) with T12A
Outline: as §2

[15] = molecular target: T4, PKCθC1B W253G (Mus musculus, UniProt Q02111, W253G); test: [3H]PDBu binding assay
T4 sequence (Q02111 232-281 W253G): T1 sequence (Q02111 232-281) with W22G

[16] = molecular target: T5, PKCθC1B L255G (Mus musculus, UniProt Q02111, L255G); test: [3H]PDBu binding assay
T5 sequence (Q02111 232-281 L255G): T1 sequence (Q02111 232-281) with L24G
Outline: as §2

[17] = molecular target: T6, PKCθC1B Q258G (Mus musculus, UniProt Q02111, Q258G); test: [3H]PDBu binding assay
T6 sequence (Q02111 232-281 Q258G): T1 sequence (Q02111 232-281) with Q27G
Outline: as §2

[18] = 100 nM PMA (second block, r6-r8), 5 min
[19] = 100 nM PMA (second block, r6-r8), 10 min
[20] = 100 nM PMA (second block, r6-r8), 20 min
[21] = 100 nM PMA as printed (first block, r3-r5), 5 min
[22] = 100 nM PMA as printed (first block, r3-r5), 10 min
[23] = 100 nM PMA as printed (first block, r3-r5), 20 min

Chain of GFP–PKCθ W253G (Q02111 whole entry W253G): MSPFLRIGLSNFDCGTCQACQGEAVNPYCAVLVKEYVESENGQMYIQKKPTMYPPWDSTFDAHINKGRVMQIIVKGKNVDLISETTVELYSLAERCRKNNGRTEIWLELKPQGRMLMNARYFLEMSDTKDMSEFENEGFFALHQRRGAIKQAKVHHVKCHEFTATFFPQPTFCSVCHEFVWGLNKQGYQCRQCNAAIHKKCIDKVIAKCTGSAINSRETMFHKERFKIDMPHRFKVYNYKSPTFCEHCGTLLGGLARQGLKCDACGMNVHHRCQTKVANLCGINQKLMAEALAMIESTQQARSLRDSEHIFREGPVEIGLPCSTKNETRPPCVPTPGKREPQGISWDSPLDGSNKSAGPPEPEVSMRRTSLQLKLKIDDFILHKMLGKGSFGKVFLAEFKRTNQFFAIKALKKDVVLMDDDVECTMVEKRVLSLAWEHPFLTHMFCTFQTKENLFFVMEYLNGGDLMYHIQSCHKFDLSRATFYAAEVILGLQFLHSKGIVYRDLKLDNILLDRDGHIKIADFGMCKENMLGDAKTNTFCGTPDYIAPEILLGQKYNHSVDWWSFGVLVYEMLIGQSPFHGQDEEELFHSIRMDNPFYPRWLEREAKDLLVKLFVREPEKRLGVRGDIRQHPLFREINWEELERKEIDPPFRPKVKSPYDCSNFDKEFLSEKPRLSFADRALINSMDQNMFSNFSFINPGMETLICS
Chain of GFP–PKCθ Q258G (Q02111 whole entry Q258G): as the sequence (Q02111 whole entry W253G) above, with G253W, Q258G counted along it
Chain of GFP–PKCθ Y239A (Q02111 whole entry Y239A): as the sequence (Q02111 whole entry W253G) above, with Y239A, G253W counted along it
Chain of GFP–PKCθ T243A (Q02111 whole entry T243A): as the sequence (Q02111 whole entry W253G) above, with T243A, G253W counted along it
Chain of GFP–PKCθ wild-type (Q02111 whole entry): as the sequence (Q02111 whole entry W253G) above, with G253W counted along it
Chain of GFP–PKCθ L255G (Q02111 whole entry L255G): as the sequence (Q02111 whole entry W253G) above, with G253W, L255G counted along it
Chain of full-length PKCθ W253G (Q02111 whole entry W253G): as the sequence (Q02111 whole entry W253G) above
Chain of full-length PKCθ Q258G (Q02111 whole entry Q258G): as the sequence (Q02111 whole entry W253G) above, with G253W, Q258G counted along it
Chain of full-length PKCθ Y239A (Q02111 whole entry Y239A): as the sequence (Q02111 whole entry W253G) above, with Y239A, G253W counted along it
Chain of full-length PKCθ T243A (Q02111 whole entry T243A): as the sequence (Q02111 whole entry W253G) above, with T243A, G253W counted along it
Chain of full-length PKCθ L255G (Q02111 whole entry L255G): as the sequence (Q02111 whole entry W253G) above, with G253W, L255G counted along it

CCCCCCCCCCCCCC(=O)O[C@@H]1[C@@H](C)[C@@]2(O)[C@@H](C=C(CO)C[C@]3(O)C(=O)C(C)=C[C@@H]23)[C@@H]2C(C)(C)[C@]12OC(C)=O [PMA]
reduction in membrane translocation compared with the wild-type [1]: 17.1% | reduction in membrane translocation compared with the wild-type [2]: 12.5% | reduction in membrane translocation compared with the wild-type [3]: 14.8% | reduction in membrane translocation compared with the wild-type [4]: 19.4% | reduction in membrane translocation compared with the wild-type [5]: 21.6% | Membrane/cytoplasmic intensity ratio, PKCθ WT ([6]; 10 nM PMA, 5 min): 1.0 ± 0.1 | Membrane/cytoplasmic intensity ratio, PKCθ WT ([6]; 10 nM PMA, 10 min): 1.0 ± 0.1 | Membrane/cytoplasmic intensity ratio, PKCθ WT ([6]; 10 nM PMA, 20 min): 1.2 ± 0.4 | time to marked translocation to the plasma membrane ([6]; 100 nM PMA): ≤ 2 min | Membrane/cytoplasmic intensity ratio, PKCθ WT [6, 18]: 8.1 ± 1.2 | Membrane/cytoplasmic intensity ratio, PKCθ WT [6, 19]: 6.5 ± 0.7 | Membrane/cytoplasmic intensity ratio, PKCθ WT [6, 20]: 5.4 ± 0.5 | Membrane/cytoplasmic intensity ratio, PKCθ WT [6, 21]: 14.5 ± 2.2 | Membrane/cytoplasmic intensity ratio, PKCθ WT [6, 22]: 11.3 ± 2.1 | Membrane/cytoplasmic intensity ratio, PKCθ WT [6, 23]: 12.1 ± 2.2 | Membrane/cytoplasmic intensity ratio, PKCθ Y239A ([7]; 10 nM PMA, 5 min): 1.1 ± 0.0 | Membrane/cytoplasmic intensity ratio, PKCθ Y239A ([7]; 10 nM PMA, 10 min): 1.1 ± 0.1 | Membrane/cytoplasmic intensity ratio, PKCθ Y239A ([7]; 10 nM PMA, 20 min): 1.0 ± 0.0 | Membrane/cytoplasmic intensity ratio, PKCθ Y239A [7, 18]: 1.7 ± 0.4 | Membrane/cytoplasmic intensity ratio, PKCθ Y239A [7, 19]: 2.3 ± 0.8 | Membrane/cytoplasmic intensity ratio, PKCθ Y239A [7, 20]: 2.3 ± 0.5 | Membrane/cytoplasmic intensity ratio, PKCθ Y239A [7, 21]: 3.8 ± 1.8 | Membrane/cytoplasmic intensity ratio, PKCθ Y239A [7, 22]: 4.2 ± 1.6 | Membrane/cytoplasmic intensity ratio, PKCθ Y239A [7, 23]: 5 ± 0.4 | Membrane/cytoplasmic intensity ratio, PKCθ T243A ([8]; 10 nM PMA, 5 min): 1.0 ± 0.0 | Membrane/cytoplasmic intensity ratio, PKCθ T243A ([8]; 10 nM PMA, 10 min): 1.3 ± 0.2 | Membrane/cytoplasmic intensity ratio, PKCθ T243A ([8]; 10 nM PMA, 20 min): 1.7 ± 0.1 | time by which translocation was largely complete ([8]; 100 nM PMA): ≤ 5 min | Membrane/cytoplasmic intensity ratio, PKCθ T243A [8, 18]: 3.6 ± 1.1 | Membrane/cytoplasmic intensity ratio, PKCθ T243A [8, 19]: 3.7 ± 0.8 | Membrane/cytoplasmic intensity ratio, PKCθ T243A [8, 20]: 3.1 ± 0.6 | Membrane/cytoplasmic intensity ratio, PKCθ T243A [8, 21]: 10.3 ± 1.9 | Membrane/cytoplasmic intensity ratio, PKCθ T243A [8, 22]: 9.9 ± 1.5 | Membrane/cytoplasmic intensity ratio, PKCθ T243A [8, 23]: 7.4 ± 1.5 | Membrane/cytoplasmic intensity ratio, PKCθ W253G ([9]; 10 nM PMA, 5 min): 1.0 ± 0.1 | Membrane/cytoplasmic intensity ratio, PKCθ W253G ([9]; 10 nM PMA, 10 min): 1.1 ± 0.1 | Membrane/cytoplasmic intensity ratio, PKCθ W253G ([9]; 10 nM PMA, 20 min): 1.2 ± 0.2 | Membrane/cytoplasmic intensity ratio, PKCθ W253G [9, 18]: 1.9 ± 0.4 | Membrane/cytoplasmic intensity ratio, PKCθ W253G [9, 19]: 3.0 ± 0.7 | Membrane/cytoplasmic intensity ratio, PKCθ W253G [9, 20]: 2.6 ± 0.6 | Membrane/cytoplasmic intensity ratio, PKCθ W253G [9, 21]: 11.4 ± 3.6 | Membrane/cytoplasmic intensity ratio, PKCθ W253G [9, 22]: 12.7 ± 3.9 | Membrane/cytoplasmic intensity ratio, PKCθ W253G [9, 23]: 13.2 ± 5.0 | Membrane/cytoplasmic intensity ratio, PKCθ L255G ([10]; 10 nM PMA, 5 min): 1.1 ± 0.1 | Membrane/cytoplasmic intensity ratio, PKCθ L255G ([10]; 10 nM PMA, 10 min): 1.1 ± 0.1 | Membrane/cytoplasmic intensity ratio, PKCθ L255G ([10]; 10 nM PMA, 20 min): 1.1 ± 0.0 | Membrane/cytoplasmic intensity ratio, PKCθ L255G [10, 18]: 1.3 ± 0.1 | Membrane/cytoplasmic intensity ratio, PKCθ L255G [10, 19]: 1.6 ± 0.2 | Membrane/cytoplasmic intensity ratio, PKCθ L255G [10, 20]: 2.3 ± 0.4 | Membrane/cytoplasmic intensity ratio, PKCθ L255G [10, 21]: 4.8 ± 1.5 | Membrane/cytoplasmic intensity ratio, PKCθ L255G [10, 22]: 6.0 ± 1.2 | Membrane/cytoplasmic intensity ratio, PKCθ L255G [10, 23]: 7.2 ± 1.9 | Membrane/cytoplasmic intensity ratio, PKCθ Q258G ([11]; 10 nM PMA, 5 min): 1.2 ± 0.1 | Membrane/cytoplasmic intensity ratio, PKCθ Q258G ([11]; 10 nM PMA, 10 min): 1.1 ± 0.1 | Membrane/cytoplasmic intensity ratio, PKCθ Q258G ([11]; 10 nM PMA, 20 min): 1.1 ± 0.0 | Membrane/cytoplasmic intensity ratio, PKCθ Q258G [11, 18]: 1.0 ± 0.0 | Membrane/cytoplasmic intensity ratio, PKCθ Q258G [11, 19]: 1.1 ± 0.0 | Membrane/cytoplasmic intensity ratio, PKCθ Q258G [11, 20]: 1.1 ± 0.0 | Membrane/cytoplasmic intensity ratio, PKCθ Q258G [11, 21]: 1.2 ± 0.1 | Membrane/cytoplasmic intensity ratio, PKCθ Q258G [11, 22]: 2.0 ± 0.3 | Membrane/cytoplasmic intensity ratio, PKCθ Q258G [11, 23]: 2.1 ± 0.4 | plasma membrane translocation response ([11]; 100 nM PMA, by 20 min): little response | plasma membrane translocation response ([11]; 1000 nM PMA, later times): partial translocation

CCCCC/C=C\C/C=C\C/C=C\C/C=C\CCCC(=O)OC(CO)COC(=O)CCCCCCCCCCCCCCCCC (stereo not drawn) [SAG, sn-1-stearoyl 2-arachidonyl glycerol]
stronger binding affinity for SAG than for DOG ([12]; C1B domain of PKCθ): 2 fold | Ki/Kd ([12]; PKCθ C1B WT, Ki of the diacylglycerol over Kd of PDBu): 22 | Ki ([12]; PKCθ C1B WT, competition of [3H]PDBu binding, mean ± S.E.M.): 8.7 ± 2 nM | Ki/Kd ([13]; PKCθ C1B Y239A, Ki of the diacylglycerol over Kd of PDBu): 11 | Ki ([13]; PKCθ C1B Y239A, competition of [3H]PDBu binding, mean ± S.E.M.): 35.1 ± 5.1 nM | reduction in binding affinity compared with the wild-type ([13]; Y239A vs wild-type PKCθC1B (Kd for PDBu, Ki for DOG/SAG)): 4.13 fold | Ki/Kd ([14]; PKCθ C1B T243A, Ki of the diacylglycerol over Kd of PDBu): 9 | Ki ([14]; PKCθ C1B T243A, competition of [3H]PDBu binding, mean ± S.E.M.): 5.5 ± 1.5 nM | reduction in binding affinity compared with the wild-type ([14]; T243A vs wild-type PKCθC1B (Kd for PDBu, Ki for DOG/SAG)): 0.63 fold | Ki/Kd ([15]; PKCθ C1B W253G, Ki of the diacylglycerol over Kd of PDBu): 92 | Ki ([15]; PKCθ C1B W253G, competition of [3H]PDBu binding, mean ± S.E.M.): 271 ± 22 nM | reduction in binding affinity compared with the wild-type ([15]; W253G vs wild-type PKCθC1B (Kd for PDBu, Ki for DOG/SAG)): 31.1 fold and 31 fold | reduction in binding affinity compared with the wild-type ([16]; L255G vs wild-type PKCθC1B (Kd for PDBu, Ki for DOG/SAG)): 8.16 fold | Ki/Kd ([16]; PKCθ C1B L255G, Ki of the diacylglycerol over Kd of PDBu): 16 | Ki ([16]; PKCθ C1B L255G, competition of [3H]PDBu binding, mean ± S.E.M.): 71 ± 10 nM | Ki/Kd ([17]; PKCθ C1B Q258G, Ki of the diacylglycerol over Kd of PDBu): 3 | Ki ([17]; PKCθ C1B Q258G, competition of [3H]PDBu binding, mean ± S.E.M.): 2260 ± 330 nM | reduction in binding affinity compared with the wild-type ([17]; Q258G vs wild-type PKCθC1B (Kd for PDBu, Ki for DOG/SAG)): 260 fold
